The values below come from ChEMBL document CHEMBL3779871, “4,5-Diarylisoxazol-3-carboxylic acids: A new class of leukotriene biosynthesis inhibitors potentially targeting 5-lipoxygenase-activating protein (FLAP)” (Eur J Med Chem, 2016).

For data set [1], the target named is T1, Arachidonate 5-lipoxygenase-activating protein (Homo sapiens, UniProt P20292).
T1 sequence (P20292 whole entry): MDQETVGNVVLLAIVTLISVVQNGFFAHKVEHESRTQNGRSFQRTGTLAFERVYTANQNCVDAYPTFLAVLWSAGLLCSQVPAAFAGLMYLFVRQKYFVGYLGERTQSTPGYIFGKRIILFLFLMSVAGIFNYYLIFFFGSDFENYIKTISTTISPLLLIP
Kind of data set: Inhibition of FLAP in Ca+2 ionophore A23187 stimulated human neutrophils assessed as 5-LO product formation preincubated for 15 mins measured after 10 mins by RP-HPLC analysis.

The nature of data set [2]: Acute cytotoxicity against human neutrophils assessed as cell viability measured for 30 mins by trypan blue exclusion method. Conditions: neutrophil, 0.5 h. It is filed as cell-based. An outline of the steps:
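Neutrophils isolated from healthy donor blood by dextran sedimentation and Nycoprep centrifugation, then resuspended in PBS pH 7.4 with 1 mg/ml glucose and 1 mM CaCl₂. Cells were kept 30 min at 37 °C with compound, and cell integrity was read by trypan blue exclusion on an automated counter.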

Data set [3] deals with T2, Arachidonate 5-lipoxygenase-activating protein (Homo sapiens) (UniProt P20292).
T2 sequence (whole entry): T1 sequence (P20292 whole entry)
As to the kind of experiment: Inhibition of FLAP in Ca+2 ionophore A23187 stimulated human neutrophils assessed as remaining 5-LO activity preincubated for 15 mins at 10 uM measured after 10 mins by RP-HPLC analysis.

Data set [4] has as its target T3, Polyunsaturated fatty acid 5-lipoxygenase (Homo sapiens, UniProt P09917).
T3 sequence (P09917 whole entry): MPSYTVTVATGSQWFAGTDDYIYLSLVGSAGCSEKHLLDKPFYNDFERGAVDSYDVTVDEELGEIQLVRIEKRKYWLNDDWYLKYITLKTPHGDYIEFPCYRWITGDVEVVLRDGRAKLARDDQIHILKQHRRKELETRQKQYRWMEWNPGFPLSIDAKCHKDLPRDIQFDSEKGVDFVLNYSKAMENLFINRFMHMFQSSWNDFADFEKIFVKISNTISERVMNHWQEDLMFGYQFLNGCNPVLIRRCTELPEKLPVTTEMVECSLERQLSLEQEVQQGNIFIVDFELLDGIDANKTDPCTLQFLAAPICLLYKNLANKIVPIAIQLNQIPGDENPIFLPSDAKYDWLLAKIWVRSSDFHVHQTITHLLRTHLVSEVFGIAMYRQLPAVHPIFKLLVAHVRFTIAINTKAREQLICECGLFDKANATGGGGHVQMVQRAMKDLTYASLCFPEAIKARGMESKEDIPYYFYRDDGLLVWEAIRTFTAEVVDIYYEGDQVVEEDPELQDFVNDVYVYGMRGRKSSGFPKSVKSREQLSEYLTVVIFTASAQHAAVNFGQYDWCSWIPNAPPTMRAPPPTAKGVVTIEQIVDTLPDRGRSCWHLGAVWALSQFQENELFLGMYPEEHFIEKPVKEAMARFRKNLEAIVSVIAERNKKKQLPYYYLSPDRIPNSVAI
Kind of data set: Inhibition of recombinant human 5-LO expressed in Escherichia coli BL21 assessed as 5-LO product formation preincubated for 15 mins followed by addition of arachidonic acid as substrate measured after 10 mins by RP-HPLC analysis. The essentials:
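Semi-purified 5-LO was diluted in ice-cold PBS with 1 mM EDTA and 1 mM ATP, then held 15 min at 4 °C with compound or 0.1% DMSO. After a 30 s prewarm at 37 °C, 2 mM CaCl₂ plus 20 arachidonic acid were added for 10 min at 37 °C. The reaction was stopped with methanol, and LTB₄ all-trans isomers plus 5-H(P)ETE were read by RP-HPLC. IC₅₀ is n = 3–4 in duplicates.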

For `O=C(O)c1noc(-c2ccc(OCc3nc4ccccc4s3)cc2)c1-c1ccc(Cl)cc1`, the concentration for half-maximal inhibition (IC50) (commonly the concentration at which inhibition is half-maximal) in data set [1] was 0.24 µM; in data set [4], > 10 µM. Moreover, the Activity result in data set [2] was “Non-toxic”; in data set [3], 2%.
Take `O=C(O)c1noc(-c2ccc(OCc3ccccc3Cl)cc2)c1-c1ccc(Cl)cc1`: the IC50 in data set [1] worked out at 1.2 µM. Also, the Activity entry in data set [2] was “Non-toxic”; in data set [3], 5.1%.
For the compound `CCOC(=O)c1noc(-c2ccc(OCc3cccc(F)c3)cc2)c1-c1ccc(Cl)cc1`, the Activity result was “Non-toxic” in data set [2] and 55.3% in data set [3].
As to `O=C(O)c1noc(-c2ccc(OCc3ccccc3C(F)(F)F)cc2)c1-c1ccc(Cl)cc1`, the 50% inhibitory concentration (IC50) in data set [1] is 0.77 µM. The Activity result in data set [2] is “Non-toxic”; in data set [3], 5.5%.
On to `CCOC(=O)c1noc(-c2ccc(OCc3ccc(C)cc3)cc2)c1-c1ccc(Cl)cc1`, for which the Activity result was “Non-toxic” in data set [2] and 61.4% in data set [3].
In the case of `Cc1ccccc1COc1ccc(-c2onc(C(=O)O)c2-c2ccc(Cl)cc2)cc1`, in data set [1], the IC50 was 1.7 µM. Besides, the Activity entry in data set [2] was “Non-toxic”; in data set [3], 13.1%.
For `Cc1ccccc1COc1ccc(-c2onc(C)c2-c2ccc(Cl)cc2)c(O)c1`, the values for the Activity result in data set [2] and in data set [3] were “Non-toxic” and 3%, respectively.
For `O=C(O)c1noc(-c2ccc(OCc3ccc4ccccc4n3)cc2)c1-c1ccc(Cl)cc1`, the IC50 in data set [1] was found to be 0.24 µM. Moreover, the Activity entry in data set [2] was “Non-toxic”; in data set [3], 2.7%.
As to `COc1cc(OCc2ccccc2C)ccc1-c1onc(C)c1-c1ccc(Cl)cc1`, the values for the Activity entry in data set [2] and in data set [3] were “Non-toxic” and 81.3%, respectively.
As for `Cc1ccc(COc2ccc(-c3onc(C(=O)O)c3-c3ccc(Cl)cc3)cc2)cc1`, in data set [1], the half-inhibitory concentration (IC50) came out at 1.4 µM. Besides, the Activity entry in data set [2] is “Non-toxic”; in data set [3], 15.7%.
As for `N#Cc1cccc(COc2ccc(-c3onc(C(=O)O)c3-c3ccc(Cl)cc3)cc2)c1`, the IC50 in data set [1] was determined as 4.1 µM. The Activity result in data set [2] was “Non-toxic”; in data set [3] it was 6.9%.
As for `O=C(O)c1noc(-c2ccc(OCc3cccc(F)c3)cc2)c1-c1ccc(Cl)cc1`, the IC50 in data set [1] worked out at 1.3 µM. Moreover, the Activity result is “Non-toxic” in data set [2] and 19.6% in data set [3].
For `O=C(O)c1noc(-c2ccc(OCc3ccccn3)cc2)c1-c1ccc(Cl)cc1`, in that order: 4.1 µM, “Non-toxic” and 8.4%.
Consider `Cc1ccccc1COc1ccc(-c2onc(C)c2-c2ccc(Cl)cc2)cc1`, for which the Activity entry in data set [2] was “Non-toxic”; in data set [3] it was 102%.
For the compound `CC(c1cc2ccccc2s1)N(O)C(N)=O` (stereo not drawn) [ZILEUTON], the Activity entry in data set [2] was “Non-toxic”; in data set [3] it was 6.7%.
Take `CCOC(=O)c1noc(-c2ccc(OCc3ccccc3C)cc2)c1-c1ccc(Cl)cc1`: the IC50 in data set [1] was > 10 µM. Further, the Activity entry in data set [2] was “Non-toxic”; in data set [3] it was 71.9%.
